Experimental data collected from several papers.
Compare with care: the assays were run in different laboratories.
Cell line: HepG2
Observed: cell growth or viability

For `CN(C)c1cc(NC(=O)Cc2ncccn2)c(O)c2c1C[C@H]1C[C@H]3[C@H](N(C)C)C(O)=C(C(N)=O)C(=O)[C@@]3(O)C(O)=C1C2=O`, the IC50 was 108 µg/mL (ATP luminescence; 72 h).
`C[C@H](CCC(=O)O)[C@H]1CC[C@H]2[C@@H]3CC[C@@H]4C[C@H](O)CC[C@]4(C)[C@H]3CC[C@]12C` gave an IC50 of 52 µM (MTT; 72 h).
The IC50 of `CN(C)c1cc(NC(=O)Cc2cccnc2)c(O)c2c1C[C@H]1C[C@H]3[C@H](N(C)C)C(O)=C(C(N)=O)C(=O)[C@@]3(O)C(O)=C1C2=O` is reported as over 200 µg/mL (ATP luminescence; 72 h).
With `CCCOc1nc(-c2cccc(O)c2)cc(-c2cc3ccccc3nc2N2CCOCC2)c1C#N` the IC50 was 0.269 µM (MTT; 72 h).
For `CN(C)c1cc(NC(=O)CNC(C)(C)C)c(O)c2c1C[C@H]1C[C@H]3[C@H](N(C)C)C(O)=C(C(N)=O)C(=O)[C@@]3(O)C(O)=C1C2=O`, the IC50 was over 200 µg/mL (ATP luminescence; 72 h).
`Clc1ccc(-c2nnc(Nc3ccc(C4=NNC(c5ccc(Cl)cc5)C4)cc3)c3ccccc23)cc1` (stereo not drawn) gave an IC50 of 0.8 µM (MTT; 72 h).
`COc1cccc2c1C(=O)c1c(O)c3c(c(O)c1C2=O)C[C@@](O)(C(=O)CO)C[C@@H]3O[C@H]1C[C@H](N)[C@H](O)[C@H](C)O1` has an IC50 of 0.54 µM (MTT; 72 h).
`COc1nc(NCc2cn(-c3ccc(C(=O)Nc4ccccc4)cc3)nn2)nc(OC)n1` has an IC50 of 1.48 µM (MTT; 72 h).
With `COc1ccc(-c2cc(-c3ccc(OC)cc3)c3c(=O)[nH]c(=O)[nH]c3n2)cc1` the IC50 was 9.62 µM (MTT; 48 h).
`Cc1nc(Nc2ncc(C(=O)Nc3c(C)cccc3Cl)s2)cc(N2CCN(CCO)CC2)n1` has an IC50 of 60.8 µM (MTT; 24 h).
For `COc1ccc(-c2cc(-c3cccc(Br)c3)c3c(=O)n(C)c(=O)n(C)c3n2)cc1`, the IC50 was 12.4 µM (MTT; 48 h).
The IC50 of `O=C(O)Cc1csc(NC(=O)c2cc3ccccc3[nH]2)n1` is reported as 13.9 µM (MTT; 24 h).
`Cc1ccc(-c2cc(-c3ccc(N(C)C)cc3)c3c(=O)[nH]c(=O)[nH]c3n2)cc1` gave an IC50 of 12.1 µM (MTT; 48 h).
`CN(C)c1cc(NC(=O)Cc2ccccn2)c(O)c2c1C[C@H]1C[C@H]3[C@H](N(C)C)C(O)=C(C(N)=O)C(=O)[C@@]3(O)C(O)=C1C2=O` has an IC50 of over 200 µg/mL (ATP luminescence; 72 h).
For `COc1ccc(-c2cc(-c3c(OC)cccc3OC)c3c(=O)[nH]c(=O)[nH]c3n2)cc1`, the IC50 was 36.5 µM (MTT; 48 h).
`CCCOc1nc(-c2cccc(O)c2)cc(-c2cc3cc(Cl)ccc3nc2N2CCOCC2)c1C#N` has an IC50 of 0.084 µM (MTT; 72 h).
`COc1ccc(-c2cc(-c3ccccc3Cl)c3c(=O)n(C)c(=O)n(C)c3n2)cc1` has an IC50 of 18.9 µM (MTT; 48 h).
The IC50 of `CN(C)c1cc(NC(=O)Cc2cccnn2)c(O)c2c1C[C@H]1C[C@H]3[C@H](N(C)C)C(O)=C(C(N)=O)C(=O)[C@@]3(O)C(O)=C1C2=O` is reported as over 200 µg/mL (ATP luminescence; 72 h).
`O=C(C=Cc1ccccc1)Nc1cc(-c2ccnc(N3CCC(O)CC3)c2)ccn1` gave an IC50 of 0.111 µM (MTT; 72 h).
For `CN(C)c1cc(NC(=O)Cc2ccn(C)n2)c(O)c2c1C[C@H]1C[C@H]3[C@H](N(C)C)C(O)=C(C(N)=O)C(=O)[C@@]3(O)C(O)=C1C2=O`, the IC50 was over 200 µg/mL (ATP luminescence; 72 h).
`Cc1ccc(-c2cc(-c3c(Cl)cccc3Cl)c3c(=O)n(C)c(=O)n(C)c3n2)cc1` gave an IC50 of 7.49 µM (MTT; 48 h).
`CN(C)c1ccc(O)c2c1C[C@H]1C[C@H]3[C@H](N(C)C)C(O)=C(C(N)=O)C(=O)[C@@]3(O)C(O)=C1C2=O` gave an IC50 of over 200 µg/mL (ATP luminescence; 72 h).
With `Cc1ccc(-c2cc(-c3ccc(Cl)c(F)c3)c3c(=O)[nH]c(=O)[nH]c3n2)cc1` the IC50 was 15.7 µM (MTT; 48 h).
`O=C(Cc1csc(NC(=O)c2cc3ccccc3[nH]2)n1)NO` gave an IC50 of 67.9 µM (MTT; 24 h).
